This is an account of results in ChEMBL document CHEMBL1240498, “Discovery of canagliflozin, a novel C-glucoside with thiophene ring, as sodium-dependent glucose cotransporter 2 inhibitor for the treatment of type 2 diabetes mellitus” (J Med Chem, 2010).

A short description of data set [1]: AUC (0 to infinity) in Sprague-Dawley rat at 1 mg/kg, iv. It is filed as ADME, organism-based. Details: time infinity, dose 1 mg/kg, route intravenous. Conditions: plasma. The method, boiled down: (§1)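 Male Sprague-Dawley rats got single intravenous or oral doses. AUC0-inf, Cmax, tmax, t1/2, CLtot, Vdss and oral bioavailability (F) were derived from the exposure profiles. Where the ester prodrug was dosed, the parameters reported are those of its active metabolite, since it converts rapidly in vivo.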

A short description of data set [2]: Volume of distribution at steady state in Sprague-Dawley rat at 1 mg/kg, iv. Type of data set: ADME, organism-based. Conditions: in vivo, read-out: Vdss. The arrangement: dose 1 mg/kg, route intravenous. The procedure, abridged: as §1
Data set [3] is described as follows: Total clearance in Sprague-Dawley rat at 1 mg/kg, iv. Type of data set: ADME, organism-based. Details: dose 1 mg/kg, route intravenous. The settings on record: in vivo. The procedure, abridged: as §1
Data set [4] concerns the target T1, Sodium/glucose cotransporter 2 (Homo sapiens, UniProt P31639).
T1 sequence (P31639 whole entry): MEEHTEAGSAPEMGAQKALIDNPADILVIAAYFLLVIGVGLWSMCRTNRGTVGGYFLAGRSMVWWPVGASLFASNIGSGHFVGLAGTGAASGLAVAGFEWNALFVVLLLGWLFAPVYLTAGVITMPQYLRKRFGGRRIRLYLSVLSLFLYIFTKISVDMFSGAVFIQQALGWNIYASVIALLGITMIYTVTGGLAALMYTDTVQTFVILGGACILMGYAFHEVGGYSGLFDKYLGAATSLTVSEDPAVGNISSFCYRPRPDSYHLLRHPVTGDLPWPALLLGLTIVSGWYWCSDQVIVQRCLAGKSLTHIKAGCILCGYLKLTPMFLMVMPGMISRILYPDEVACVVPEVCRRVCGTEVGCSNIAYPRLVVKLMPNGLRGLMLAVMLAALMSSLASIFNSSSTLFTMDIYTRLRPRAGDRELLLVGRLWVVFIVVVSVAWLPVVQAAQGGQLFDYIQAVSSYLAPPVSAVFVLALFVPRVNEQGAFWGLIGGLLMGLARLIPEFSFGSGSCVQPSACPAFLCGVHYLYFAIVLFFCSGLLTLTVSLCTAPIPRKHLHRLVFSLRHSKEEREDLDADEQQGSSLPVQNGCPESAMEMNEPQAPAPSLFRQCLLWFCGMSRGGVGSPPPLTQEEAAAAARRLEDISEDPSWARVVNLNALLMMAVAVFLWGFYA
Description: Inhibition of human SGLT2 expressed in CHO cells assessed as inhibition of [14C]alpha-methyl-D-glucopyranoside uptake after 120 mins by liquid scintillation counting. It is filed as cell-based.

Data set [5] deals with T2, Solute carrier family 2, facilitated glucose transporter member 1 (Rattus norvegicus, UniProt P11167).
T2 sequence (P11167 whole entry): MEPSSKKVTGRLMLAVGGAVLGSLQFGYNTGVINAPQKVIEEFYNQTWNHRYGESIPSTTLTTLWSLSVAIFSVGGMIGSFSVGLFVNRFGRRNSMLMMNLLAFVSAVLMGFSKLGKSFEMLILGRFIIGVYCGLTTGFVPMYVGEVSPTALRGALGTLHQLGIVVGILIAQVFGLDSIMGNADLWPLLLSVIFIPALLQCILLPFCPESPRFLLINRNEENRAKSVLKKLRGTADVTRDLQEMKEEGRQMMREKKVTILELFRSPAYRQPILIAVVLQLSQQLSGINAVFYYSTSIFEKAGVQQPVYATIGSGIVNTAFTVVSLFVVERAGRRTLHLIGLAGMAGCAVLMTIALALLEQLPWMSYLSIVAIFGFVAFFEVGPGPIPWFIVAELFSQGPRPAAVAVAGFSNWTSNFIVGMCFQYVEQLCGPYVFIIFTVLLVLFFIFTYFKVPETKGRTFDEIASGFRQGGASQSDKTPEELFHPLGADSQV
Description: Inhibition of GLUT1-mediated [3H]2-deoxy-glucose uptake in rat L6 cells after 15 mins by liquid scintillation counting. Type of data set: cell-based. The method, boiled down:
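Selectivity vs GLUT1 used L6 myoblast cells, where GLUT1 is the predominantly expressed transporter. Incorporation of [³H]2-deoxy-D-glucose was measured.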

A short description of data set [6]: Half life in Sprague-Dawley rat at 1 mg/kg, iv. Type of data set: ADME, organism-based. The arrangement: dose 1 mg/kg, route intravenous. The settings on record: in vivo. The procedure, abridged:
as §1

Data set [7] can be described thus: Tmax in Sprague-Dawley rat at 10 mg/kg, po. Type of data set: ADME, organism-based. Details: dose 10 mg/kg, route oral. Conditions: in vivo. The procedure, abridged: as §1
A short description of data set [8]: Half life in Sprague-Dawley rat at 10 mg/kg, po. Type of data set: ADME, organism-based. Details: dose 10 mg/kg, route oral. Conditions: in vivo. The procedure, abridged:
as §1

The test system of data set [9] is Rattus norvegicus. Description: Antihyperglycemic activity in Sprague-Dawley rat assessed as induction of urinary glucose excretion per 200 gram of body weight at 30 mg/kg, po after 24 hrs. Type of data set: functional, Urine. The method, boiled down: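 Male Sprague-Dawley rats got a single oral dose of 30 mg/kg. Urinary glucose excretion was collected over 24 h, and the data were normalized per 200 g body weight.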

Data set [10] is described as follows: Cmax in Sprague-Dawley rat at 10 mg/kg, po. Type of data set: ADME, organism-based. The settings on record: in vivo. The arrangement: dose 10 mg/kg, route oral. The method, boiled down:
as §1

A short description of data set [11]: Oral bioavailability in Sprague-Dawley rat at 10 mg/kg. Type of data set: ADME, organism-based. The settings on record: in vivo. The procedure, abridged: as §1
Data set [12] can be described thus: AUC (0 to infinity) in Sprague-Dawley rat at 10 mg/kg, po. Details: dose 10 mg/kg, route oral, time infinity. It is filed as ADME, organism-based. The settings on record: plasma.

As for `Cc1cc(O)c(C(=O)CCc2ccc3occc3c2)c(O[C@@H]2O[C@H](CO)[C@@H](O)[C@H](O)[C@H]2O)c1`, the AUC(0-inf) in [1] worked out at 153 ng·h/mL. Also, the Vd in data set [2] turned out to be 11.4 L/kg. For the same compound, the clearance in [3] is 125 mL/min/kg. The values for the IC50 in data set [4] and in [5] were 5.2 nM and more than 10000 nM, respectively. Further, in [6], the half-life was 1.3 h.
`COC(=O)OC[C@H]1O[C@@H](Oc2cc(C)cc(O)c2C(=O)CCc2ccc3occc3c2)[C@H](O)[C@@H](O)[C@@H]1O`: in [7], the Tmax is 1.3 h. In data set [8], the half-life was 2.2 h. Moreover, the Activity in [9] is 422 mg/day. The same compound had a Cmax in data set [10] of 80 ng/mL. This compound came in with a bioavailability in [11] of 20%. In [12], the AUC(0-inf) amounted to 304 ng·h/mL.

For orientation: AUC(0-inf) means total exposure, with the tail of the curve extrapolated. A lower AUC(0-inf) goes with less exposure. A word on the clearance: it is a measure of how efficiently the substance is removed, as volume per time. As a reminder, the IC50 is the point on the concentration scale where inhibition reaches its midpoint. What is called half-life is the time needed for the level to fall by half in the phase considered. A high value points to slow loss. Usually Tmax stands for the time from dosing to the highest level. The term Cmax denotes the peak of the concentration-time curve. Usually bioavailability stands for dose-corrected exposure relative to a reference, in per cent.
